This is a sample that favours compounds with a hit; in the whole collection about 4.1% have one here.
RGS4 act: RGS4 potentiators or activators, primary screen, cell-based, HEK293 M3R inducible RGS4, calcium flux. AID 463111, 2010. hit rate 0.92% among 310,000. carbachol calcium flux Fluo4; hits give low values. B-score at 10 µM;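 active = B-score of the integrated calcium signal more than 4 SD below the library mean, with starting fluorescence not abnormally high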;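 also: negative B-score means reduced calcium response which marks RGS4 activation or potentiation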
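test system = M3R-expressing HEK293 line, RGS4 induced by doxycycline | probe or stimulus = carbachol at ECmax as muscarinic agonist stimulus | timing = dye loading 30 min 37 °C, buffer rest 30 min RT | signal = calcium dye Fluo4 fluorescence | evaluation = B score from integrated fluorescence ratio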
MrgX1 PAM: positive allosteric modulators of MrgX1, primary screen, HEK293 cells, Fluo-4 calcium flux; FDSS; hits give high values; B-score at 10 µM; hit rate 0.63% among 310,000;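 active = plate-corrected calcium response at least 3 library SD above typical, normal starting fluorescence, not activating the receptor alone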;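 also: compound read alongside a low EC10 to EC30 dose of BAM8-22 agonist; peak minus trough fluorescence over baseline measured at the second addition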
RGS4 block: RGS4 inhibitors, primary screen, cell-based, HEK293 M3R inducible RGS4, calcium flux. B-score at 10 µM. Fluo-4 calcium flux; hits give high values; triggered by carbachol at its EC20. AID 463165, 2010. hit rate 0.45% among 310,000. Regulator of G-protein signaling 4 (Homo sapiens), P49798;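 active = B-score, a plate-corrected calcium signal, over three deviations above library mean, with baseline fluorescence within five deviations of library mean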;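 also: RGS4 expression induced by doxycycline in cells with stable M3 receptor; B-score is computed from the integrated fluorescence ratio over baseline after carbachol; higher B-score means a larger calcium signal and so more RGS4 inhibition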
Target sequence (P49798 whole entry, looked up): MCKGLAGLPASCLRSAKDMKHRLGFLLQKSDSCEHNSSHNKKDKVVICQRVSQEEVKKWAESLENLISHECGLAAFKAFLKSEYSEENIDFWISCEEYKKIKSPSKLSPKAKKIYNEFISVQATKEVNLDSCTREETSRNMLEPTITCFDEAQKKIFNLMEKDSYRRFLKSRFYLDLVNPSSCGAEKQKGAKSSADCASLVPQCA
Kir21 inh: inhibitors of mouse Kir2.1 inward-rectifier potassium channel | Inward rectifier potassium channel 2 (Mus musculus), P35561 | HEK293-Kir2.1, FluxOR thallium flux fluorescence; hits give low values | B-score at 10 µM | hit rate 0.85% among 310,000;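 active = fluorescence ratio B-score at or below minus 3 SD of library scores, with starting-brightness B-score within 2 SD, cut at about -4.2 in these data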;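 also: channel flux triggered by added potassium and thallium sulfate stimulus; B-score of peak minus minimum fluorescence over baseline after thallium stimulus; more negative B-score means stronger Kir2.1 block with less thallium influx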
Target sequence (P35561 whole entry, looked up): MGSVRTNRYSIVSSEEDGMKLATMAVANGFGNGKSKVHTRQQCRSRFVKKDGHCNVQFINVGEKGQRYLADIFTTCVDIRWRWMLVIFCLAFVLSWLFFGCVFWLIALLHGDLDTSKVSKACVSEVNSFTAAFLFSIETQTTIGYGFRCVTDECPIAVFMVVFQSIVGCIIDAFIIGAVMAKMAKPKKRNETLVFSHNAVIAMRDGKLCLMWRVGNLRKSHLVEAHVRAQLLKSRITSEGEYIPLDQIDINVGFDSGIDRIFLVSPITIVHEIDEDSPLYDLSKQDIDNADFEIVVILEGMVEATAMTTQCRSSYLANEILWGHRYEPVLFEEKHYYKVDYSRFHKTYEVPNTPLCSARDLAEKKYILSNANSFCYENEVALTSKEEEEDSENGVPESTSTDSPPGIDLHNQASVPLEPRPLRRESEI
MrgX1 ag: agonists of human MrgX1 receptor, primary screen, HEK293 cells, Fluo-4 calcium flux; B-score at 10 µM; AID 588627, 2011; Fluo-4 calcium fluorescence, agonist mode; hits give high values; hit rate 0.44% among 310,000;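 active = calcium response B-score plate-corrected fluorescence ratio at least 3 library SD, with starting fluorescence B-score inside 5 SD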
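System – MrgX1-expressing HEK293 cells · Incubation – cells plated overnight, dye loaded 0.5 h 37 °C, 0.5 h room temperature · Technique – kinetic Fluo-4 NW fluorescence of intracellular calcium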
MrgX1 antagonist: antagonists of human MrgX1 receptor, primary screen, HEK293 cells, Fluo-4 calcium flux | AID 588676, 2011 | Mas-related G-protein coupled receptor member X1 (Homo sapiens), Q96LB2 | hit rate 1.3% among 310,000 | BAM8-22 antagonism; hits give low values | B-score at 10 µM;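 active = calcium-response B-score plate-corrected more than 3 library SD below zero, starting fluorescence within 5 deviations, no agonist response on first addition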;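 also: peak minus trough fluorescence over baseline after final BAM8-22 challenge near maximal dose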
RGS4 act valid: reduced carbachol calcium response, RGS4-induced M3R cells, confirmation, RGS4 activator project, cell-based, HEK293 M3R/RGS4 inducible, calcium flux, duplicate. inhibition, % at 10 µM. hit rate 89% among 1,100. carbachol calcium flux Fluo4. shares compounds with RGS4 act;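 active = inhibition above 3 SD of the buffer control wells, cut at about 41% in these data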;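 also: signal is the integrated peak-minus-minimum Fluo4 fluorescence over baseline ratio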
M3R Ca counter: activity in cells without induced RGS4 expression. shares compounds with RGS4 act. HEK293 M3R non-induced RGS4, Fluo4 calcium flux; after carbachol challenge at its EC90. hit rate 82% among 1,100. inhibition, % at 10 µM;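 active = inhibition exceeding 3 SD of buffer-only control wells, cut at about 26% in these data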;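 also: percent drop in integrated peak-minus-baseline over baseline Fluo4 ratio after carbachol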
* hit, by the source's call; i = inactive; · = no result shown.

SMILES	RGS4 act	MrgX1 PAM	RGS4 block	Kir21 inh	MrgX1 ag	MrgX1 antagonist	RGS4 act valid	M3R Ca counter
O=C(c1cccs1)N1CCCC(c2nc3c(nnn3Cc3c(Cl)cccc3Cl)c(=O)[nH]2)C1 (stereo unspecified)	-8.32*	i	i	2.11	i	i	52.0*	83.8*
N#CCOC(=O)C1c2ccccc2Oc2ccccc21	i	i	i	0.72	i	i	·	·
C=CCN(CC=C)CCOc1ccc(C)cc1[N+](=O)[O-]	i	i	i	-1.48	i	i	·	·
CCOC(=O)C(CSCC(=O)c1ccc(Br)cc1)NC(=O)OC(C)(C)C (stereo unspecified)	i	i	i	-0.36	i	i	·	·
CCOC(=O)c1cnc2ccccc2c1NCc1ccco1	-9.74*	i	i	-1.99	i	i	94.0*	92.3*
CC(C)(C)NC(=O)C(c1cccs1)N(C(=O)c1csnn1)c1ccccc1F (stereo unspecified)	i	i	i	-1.54	i	i	·	·
N#Cc1cccc(-c2cn(S(=O)(=O)c3ccc(Cl)cc3)nc2N)c1	i	i	i	0.32	i	i	·	·
O=C(O)c1ccccc1C(=O)N(c1ccccc1)c1ccccc1	i	i	i	1.9	i	i	·	·
Cc1ccc(C(OCC(C)(C)C[N+](C)(C)C)c2ccccc2)cc1 (stereo unspecified)	-10.9*	i	i	0.33	i	i	88.0*	63.3*
O=C(CCC1CCCN(Cc2cccc3c2OCO3)C1)NCc1ccc(F)c(F)c1 (stereo unspecified)	-9.43*	i	i	0.03	i	i	50.5*	32.8*
CCOc1ccc(CCNC(=O)c2ccc(CS(=O)Cc3ccc(Cl)cc3)o2)cc1 (stereo unspecified)	i	i	i	0.35	i	i	·	·
c1ccc2c(c1)[nH]c1c(N3CCN(C4CCCCC4)CC3)ncnc12	-7.77*	i	i	0.59	i	i	64.0*	83.8*
CCC(=O)NC1(C(F)(F)F)C(=O)Nc2c1c(=O)[nH]c(=O)n2CC(C)C (stereo unspecified)	i	i	i	-0.31	i	i	·	·
CC(C)(c1ccccc1)c1ccc(OCCn2cnc3ccccc3c2=O)cc1	-8.75*	i	i	-0.77	i	i	90.0*	58.3*
C[n+]1c2n(c3ccccc31)N=C(c1cc(C(C)(C)C)c(O)c(C(C)(C)C)c1)CS2	-13.4*	i	i	-7.81*	i	-8.65*	94.5*	82.8*
Cc1ccc(N2CN(Cc3cccnc3)CNC2=S)c(C)c1	i	i	i	-0.09	i	i	·	·
S=c1[nH]nc(-c2ccc(Cl)cc2)n1Cc1ccccc1	-8.89*	i	i	-0.87	i	i	81.0*	36.3*
S=C(NCc1ccccc1)N1CCN(c2cccc(Cl)c2)CC1	i	i	i	0	i	i	·	·
CCOCc1c(C(=O)NC2=Nc3ccccc3NC(CC)=C2C(=O)OCC)oc2ccccc12	-8.95*	i	i	-2.5	i	i	76.5*	83.8*
O=C(COC(=O)c1cc(S(=O)(=O)N2CCOCC2)ccc1O)NCCc1ccccc1	-9.5*	i	i	-0.38	i	i	0.0	0.0
CC1CN(CCCCSc2ccc(Cl)cc2)CC(C)O1 (stereo unspecified)	i	i	i	-0.35	i	i	·	·
CN(C)CCC1Sc2ccccc2Oc2ccccc21 (stereo unspecified)	-7.64*	i	i	-3.64	i	i	73.5*	83.8*
OC(COc1ccc(F)cc1)CN1CCN(c2ccccc2F)CC1 (stereo unspecified)	i	i	i	-0.56	i	i	·	·
CC(C)(O)C#Cc1ccc(CN2CCN(C3CCCCC3)C(CCO)C2)s1 (stereo unspecified)	-7.79*	i	i	1.72	i	i	64.5*	26.3*
CC1(C)CC(=O)c2c(Cc3ccccc3)n[nH]c2C1	i	i	i	-1.19	i	i	·	·
SMILES	RGS4 act	MrgX1 PAM	RGS4 block	Kir21 inh	MrgX1 ag	MrgX1 antagonist	RGS4 act valid	M3R Ca counter
COCCN(C(=O)COC(=O)c1cc(C)oc1C)c1c(N)n(Cc2ccccc2)c(=O)[nH]c1=O	i	i	i	0.09	i	i	·	·
COc1cc2cc(CN(Cc3cccs3)C(=S)Nc3ccccc3)c(=O)[nH]c2cc1OC	i	i	i	-0.63	i	i	·	·
Cc1ccc(NS(=O)(=O)c2cc(Br)cnc2N)cc1C	-7.98*	i	i	0.16	i	i	94.0*	93.8*
CC(=O)NC(=O)c1cnn(-c2ccccc2)c1N	-8.83*	i	i	1.25	i	i	0.0	0.0
CC(C)[C@H](NC(=O)OCc1ccccc1)C(=O)N[C@@H](Cc1c[nH]c2ccccc12)C(=O)O	i	i	i	0	i	i	·	·
O=S(=O)(c1ccc(-c2ccon2)s1)N1CCOCC1	i	i	i	-0.44	i	i	·	·
Cc1cccc(N(C(=O)Cc2cccs2)C(C(=O)NC2CCCC2)c2ccncc2)c1 (stereo unspecified)	i	i	i	0.01	i	i	·	·
COc1ccc(N2C(=O)CC(N(CCc3ccccc3)C(=O)c3ccccc3)C2=O)cc1 (stereo unspecified)	-10.5*	i	i	0.24	i	i	0.0	0.0
O=C(NCCN1CCOCC1)N1c2ccccc2Sc2ccccc21	-10.6*	i	i	0.53	i	i	83.0*	54.3*
COCCNC(=S)Nc1ccc2nc(N3CCOCC3)cc(C)c2c1	-11.4*	i	i	-0.24	i	i	0.0	0.0
Cc1cc2ncn(C(=O)c3c(-c4ccccc4Cl)noc3C)c2cc1C	-10.7*	i	i	-0.75	i	i	93.5*	78.8*

Screening data: PubChem BioAssay, Johns Hopkins Ion Channel Center
